From ChEMBL document CHEMBL1125330, “N-substituted pyrazino[2,3-c][1,2,6]thiadiazine 2,2-dioxides. A new class of diuretics” (J Med Chem, 1992)

How the values were obtained:
Settings in all cases: in vivo
Rattus norvegicus [1] = assay: Mean Chlorine excretion in rats when compound administered at 10 mg/kg po and vehicle dosed at 33.59 umol/kg; format: ADME, organism-based; design: dose 10 mg/kg, route oral
Outline: (§1)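 Male Sprague-Dawley rats (HC/CFY, 175-200 g), no food or water for 18 h before and during the test. Single gavage dose (2.5-160 mg/kg; vehicle 1% carboxymethyl cellulose/0.1% Tween 80, 0.5 mL/100 g bw), then distilled water 2.5 mL/100 g bw po. Individual metabolic cages, 6 h urine. K+ by flame photometry, Cl- colorimetric, as mequiv/6 h/kg bw; unpaired Student t-test vs control.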

Rattus norvegicus [2] = assay: Mean Chlorine excretion in rats when compound administered at 5 mg/kg po and vehicle dosed at 16.79 umol/kg; format: ADME, organism-based; design: dose 5 mg/kg, route oral; outline: as §1
Rattus norvegicus [3] = assay: Mean Chlorine excretion in rats when compound administered at 0 mg/kg po and vehicle dosed at 0 umol/kg; format: ADME, organism-based; design: dose 0 mg/kg, route oral
Rattus norvegicus [4] = assay: Mean Chlorine excretion in rats when compound administered at 80 mg/kg po and vehicle dosed at 268.71 umol/kg; format: ADME, organism-based; design: dose 80 mg/kg, route oral; outline: as §1
Rattus norvegicus [5] = assay: Mean potassium excretion in rats when compound administered at 20 mg/kg po and vehicle dosed at 67.18 umol/kg; format: ADME, organism-based; design: dose 20 mg/kg, route oral; outline: as §1
Rattus norvegicus [6] = assay: Mean potassium excretion in rats when compound administered at 40 mg/kg po and vehicle dosed at 134.35 umol/kg; format: ADME, organism-based; design: dose 40 mg/kg, route oral; outline: as §1
Rattus norvegicus [7] = assay: Mean potassium excretion in rats when compound administered at 5 mg/kg po and vehicle dosed at 16.79 umol/kg; format: ADME, organism-based; design: dose 5 mg/kg, route oral
Outline: (§2)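 Male Sprague-Dawley rats (HC/CFY, 175-200 g) fasted and water-deprived 18 h before and during the test. Dosed by gavage at 2.5-160 mg/kg in 1% carboxymethyl cellulose/0.1% Tween 80, 0.5 mL/100 g bw. Immediately hydrated with water (2.5 mL/100 g bw, po). Urine collected 6 h in metabolic cages; Na+ and K+ by flame photometry; mean mequiv/6 h/kg bw; nonpaired Student t-test.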

Rattus norvegicus [8] = assay: Mean potassium excretion in rats when compound administered at 80 mg/kg po and vehicle dosed at 268.71 umol/kg; format: ADME, organism-based; design: dose 80 mg/kg, route oral; outline: as §2
Rattus norvegicus [9] = assay: Urinary sodium 2 hr after the compound was administered 10 mg/kg po in rat; format: ADME, organism-based, Urine; design: dose 10 mg/kg, route oral
Outline: (§3)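 Onset and duration study in fasted, water-loaded male Sprague-Dawley rats housed two per metabolic cage, six pairs per group. Single oral dose given, then water 2.5 mL/100 g po. Urine volume and sodium (flame photometry) measured over 0-1, 1-2, 2-3, 3-4 and 4-6 h intervals. Mean values compared with vehicle by Student t-test.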

Rattus norvegicus [10] = assay: Urinary sodium 3h after the compound was administered 10 mg/kg po in rat; format: ADME, organism-based, Urine; design: dose 10 mg/kg, route oral; outline: as §3
Rattus norvegicus [11] = assay: Urinary sodium 4 hr after the compound was administered 10 mg/kg po in rat; format: ADME, organism-based, Urine; design: dose 10 mg/kg, route oral; outline: as §3
Rattus norvegicus [12] = assay: Urinary sodium 6 hr after the compound was administered 10 mg/kg po in rat; format: ADME, organism-based, Urine; design: dose 10 mg/kg, route oral; outline: as §3
Rattus norvegicus [13] = assay: Mean potassium excretion in rats when compound administered at 0 mg/kg po and vehicle dosed at 0 umol/kg; format: ADME, organism-based; design: dose 0 mg/kg, route oral; outline: as §1
Rattus norvegicus [14] = assay: Mean potassium excretion in rats when compound administered at 10 mg/kg po and vehicle dosed at 33.59 umol/kg; format: ADME, organism-based; design: dose 10 mg/kg, route oral; outline: as §1
Rattus norvegicus [15] = assay: Mean sodium excretion in rats when compound administered at 0 mg/kg po and vehicle dosed at 0 umol/kg; format: ADME, organism-based; design: dose 0 mg/kg, route oral; outline: as §2
Rattus norvegicus [16] = assay: Mean sodium excretion in rats when compound administered at 10 mg/kg po and vehicle dosed at 33.59 umol/kg; format: ADME, organism-based; design: dose 10 mg/kg, route oral; outline: as §2
Rattus norvegicus [17] = assay: Mean sodium excretion in rats when compound administered at 2.5 mg/kg po and vehicle dosed at 8.4 umol/kg; format: ADME, organism-based; design: dose 2.5 mg/kg, route oral; outline: as §2
Rattus norvegicus [18] = assay: Mean sodium excretion in rats when compound administered at 20 mg/kg po and vehicle dosed at 67.18 umol/kg; format: ADME, organism-based; design: dose 20 mg/kg, route oral; outline: as §2
Rattus norvegicus [19] = assay: Mean sodium excretion in rats when compound administered at 40 mg/kg po and vehicle dosed at 134.35 umol/kg; format: ADME, organism-based; design: dose 40 mg/kg, route oral; outline: as §2
Rattus norvegicus [20] = assay: Mean sodium excretion in rats when compound administered at 5 mg/kg po and vehicle dosed at 16.79 umol/kg; format: ADME, organism-based; design: dose 5 mg/kg, route oral; outline: as §2
Rattus norvegicus [21] = assay: Mean sodium excretion in rats when compound administered at 80 mg/kg po and vehicle dosed at 268.71 umol/kg; format: ADME, organism-based; design: dose 80 mg/kg, route oral; outline: as §2

NS(=O)(=O)c1cc2c(cc1Cl)NCNS2(=O)=O [HYDROCHLOROTHIAZIDE]
Cl- (Rattus norvegicus [1]): 4.44 m equiv 6hr-1 kg-1 (body weight)-1 | Cl- (Rattus norvegicus [2]): 4.88 m equiv 6hr-1 kg-1 (body weight)-1 | Cl- (Rattus norvegicus [3]): 0.78 m equiv 6hr-1 kg-1 (body weight)-1 | Cl- (Rattus norvegicus [4]): 4.88 m equiv 6hr-1 kg-1 (body weight)-1 | K (Rattus norvegicus [5]): 1.43 m equiv 6hr-1 kg-1 (body weight)-1 | K (Rattus norvegicus [6]): 1.64 m equiv 6hr-1 kg-1 (body weight)-1 | K (Rattus norvegicus [7]): 1.23 m equiv 6hr-1 kg-1 (body weight)-1 | K (Rattus norvegicus [8]): 1.57 m equiv 6hr-1 kg-1 (body weight)-1 | Urinary Na+ (Rattus norvegicus [9]): 0.39 m equiv | Urinary Na+ (Rattus norvegicus [10]): 0.17 m equiv | Urinary Na+ (Rattus norvegicus [11]): 0.16 m equiv | Urinary Na+ (Rattus norvegicus [12]): 0.24 m equiv | K (Rattus norvegicus [13]): 0.53 m equiv 6hr-1 kg-1 (body weight)-1 | K (Rattus norvegicus [14]): 1.14 m equiv 6hr-1 kg-1 (body weight)-1 | Na (Rattus norvegicus [15]): 0.32 m equiv 6hr-1 kg-1 (body weight)-1 | Na (Rattus norvegicus [16]): 2.86 m equiv 6hr-1 kg-1 (body weight)-1 | Na (Rattus norvegicus [17]): 2.14 m equiv 6hr-1 kg-1 (body weight)-1 | Na (Rattus norvegicus [18]): 3.05 m equiv 6hr-1 kg-1 (body weight)-1 | Na (Rattus norvegicus [19]): 2.78 m equiv 6hr-1 kg-1 (body weight)-1 | Na (Rattus norvegicus [20]): 3.03 m equiv 6hr-1 kg-1 (body weight)-1 | Na (Rattus norvegicus [21]): 3.19 m equiv 6hr-1 kg-1 (body weight)-1
